Measurements from paper PMC8992017 (Journal of medicinal chemistry, 2019).
Entries after “also recorded” stand apart in the source; their conditions may differ.

Key:
ISRE [1] = assay: ISRE activity in ISRE-bla THP-1 reporter cells; type: cell-based; conditions: for ISRE activity (in words): compound 5 μM + IFN-α, compared with compound 1
Outline: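 ISRE-bla THP-1 cells at 5×10^4/well in RPMI with 10% dialyzed FBS, 0.1 mM non-essential amino acids, 1 mM pyruvate and pen/strep. Test compound (1 mM DMSO stock) was diluted in IFN-α medium, giving final 5 μM compound ([…]) and final 100 U/mL IFN-α. Incubation 16 h, then CCF4-AM FRET substrate 3 h at RT in the dark. Excitation 405 nm; background-subtracted 465/535 nm emission ratio. Two-point normalized: reference sulfonamide + IFN-α = 200%, IFN-α alone = 100%; mean ± SEM.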

[2] = Stability of compound in DMSO stock and in assay media; type: physicochemical
NF-κB [3] = assay: NF-κB activation in THP1-Blue NF-κB reporter cells; type: cell-based; conditions: for NF-κB activity (in words): compound 5 μM + LPS, compared with compound 1
Outline: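 THP1-Blue NF-κB cells at 10^5/well in RPMI with 10% FBS, pen/strep and Normocin. Test compound (1 mM DMSO stock) was diluted into LPS medium, giving final 5 μM compound ([…]), with LPS co-added. After 20 h, supernatant SEAP was measured colorimetrically with QuantiBlue at 630 nm. Two-point normalized: reference sulfonamide + LPS = 200%, LPS alone = 100%; mean ± SEM.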

[4] = system: C57BL/6 (wild-type, WT) mice; type: in vivo; conditions: for systemic toxicity, as indicated by behavior change or weight loss (in words): mice co-immunized with MPLA, ovalbumin and compound; for OVA-specific IgG antibody titers versus MPLA alone (in words): mice, n=8 per group, intramuscular, ovalbumin 20 μg/animal + MPLA + compound, days 0 and 21
Outline: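 Female/male not stated; C57BL/6 wild-type mice aged 7–9 weeks, 8 per group. Test compound mixed with ovalbumin (20 μg/animal) and MPLA and injected into the gastrocnemius muscle on days 0 and 21. Mice then bled, and serum OVA-specific IgG titres measured by ELISA. Data given as mean ± SEM.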

NF-κB [5] = conditions: compound alone, without LPS; cited from earlier work
ISRE [6] = conditions: compound alone, without IFN-α; cited from earlier work

SMILES	ISRE activity (in words) (ISRE [1])	NF-κB activity (in words) (NF-κB [3])	other results
CCOc1ccc(S(=O)(=O)N(C(C)=O)c2cc(OC)c(Cl)cc2OC)cc1 [Compound 48, N-(4-chloro-2,5-dimethoxyphenyl)-N-((4-ethoxyphenyl)sulfonyl)acetamide]	active		stability of stock in DMSO (in words) [2]: stable
CCOc1ccc(S(=O)(=O)Nc2cc(OC)c(Cl)cc2OC)cc1 [Compound 1, N-(4-chloro-2,5-dimethoxyphenyl)-4-ethoxybenzenesulfonamide]			mean SEAP response in NF-κB assay (NF-κB [3]; compound 1 + LPS, raw value used for normalization, mean ± SEM): 3.44 ± 0.08 µg/mL; mean emission ratio in ISRE assay (ISRE [1]; compound 1 + IFN-α, raw value used for normalization, mean ± SEM): 1.88 ± 0.04 µg/mL; systemic toxicity, as indicated by behavior change or weight loss (in words) [4]: without demonstrable systemic toxicity; OVA-specific IgG antibody titers versus MPLA alone (in words) [4]: statistically significant increases; NF-κB activity when tested alone (in words) (NF-κB [5]): did not possess any NF-κB or ISRE activity; ISRE activity when tested alone (in words) (ISRE [6]): did not possess any NF-κB or ISRE activity
COc1cc(NS(=O)(=O)c2ccc(C(=O)O)cc2)c(OC)cc1Cl [Compound 28, 4-(N-(4-chloro-2,5-dimethoxyphenyl)sulfamoyl)benzoic acid]	lost activity	lost activity	
CCOc1ccc(S(=O)(=O)Nc2ccc(Cl)c(OC)c2)cc1 [Compound 4, N-(4-chloro-3-methoxyphenyl)-4-ethoxybenzenesulfonamide]	complete loss of activity	complete loss of activity	
COc1cc(NS(=O)(=O)c2ccccc2OC)c(OC)cc1Cl [Compound 24, N-(4-chloro-2,5-dimethoxyphenyl)-2-methoxybenzenesulfonamide]	none of these molecules was active	none of these molecules was active	
COc1cc(NS(=O)(=O)c2ccc(N)cc2)c(OC)cc1Cl [Compound 18, 4-Amino-N-(4-chloro-2,5-dimethoxyphenyl)benzenesulfonamide]	either weakly active or completely inactive	either weakly active or completely inactive	
CCCCOc1ccc(S(=O)(=O)Nc2cc(OC)c(Cl)cc2OC)cc1 [Compound 14, 4-Butoxy-N-(4-chloro-2,5-dimethoxyphenyl)benzenesulfonamide]	gradual loss of activity	gradual loss of activity	
C#CCN(c1cc(OC)c(Cl)cc1OC)S(=O)(=O)c1ccc(OCC)cc1 [Compound 42, N-(4-chloro-2,5-dimethoxyphenyl)-4-ethoxy-N-(prop-2-yn-1-yl)benzenesulfonamide]	retained activity almost equivalent to that of compound 1	retained activity almost equivalent to that of compound 1	
CCOC(=O)CN(c1cc(OC)c(Cl)cc1OC)S(=O)(=O)c1ccc(OCC)cc1 [Compound 49, Ethyl N-(4-chloro-2,5-dimethoxyphenyl)-N-((4-ethoxyphenyl)sulfonyl)glycinate]	retained dual NF-κB and ISRE activities	retained dual NF-κB and ISRE activities	
CCOc1ccc(S(=O)(=O)N(c2cc(OC)c(Cl)cc2OC)C(C)C)cc1 [Compound 40, N-(4-chloro-2,5-dimethoxyphenyl)-4-ethoxy-N-isopropylbenzenesulfonamide]	retaining ISRE activity	eliminated the NF-κB activity	
CCOc1ccc(S(=O)(=O)N(CCCN)c2cc(OC)c(Cl)cc2OC)cc1.Cl [Compound 55, N-(3-aminopropyl)-N-(4-chloro-2,5-dimethoxyphenyl)-4-ethoxybenzenesulfonamide hydrochloride]	recovered	recovered	
CCOc1ccc(S(=O)(=O)Nc2cc(OC)c(Br)cc2OC)cc1 [Compound 7, N-(4-bromo-2,5-dimethoxyphenyl)-4-ethoxybenzenesulfonamide]	retained activity; also recorded: slightly skewed ISRE activity	retained activity	
CNC(=O)c1ccc(S(=O)(=O)Nc2cc(OC)c(Cl)cc2OC)cc1 [Compound 30, 4-(N-(4-chloro-2,5-dimethoxyphenyl)sulfamoyl)-N-methylbenzamide]	completely inactive	completely inactive	
CCOc1ccc(S(=O)(=O)N(CCCNC(=O)OC(C)(C)C)c2cc(OC)c(Cl)cc2OC)cc1 [Compound 52, tert-Butyl (3-((N-(4-chloro-2,5-dimethoxyphenyl)-4-ethoxyphenyl)sulfonamido)propyl)carbamate]	reduction in activity	reduction in activity	
COc1cc(NS(=O)(=O)c2ccc(C#N)cc2)c(OC)cc1Cl [Compound 19, N-(4-chloro-2,5-dimethoxyphenyl)-4-cyanobenzenesulfonamide]	either weakly active or completely inactive	either weakly active or completely inactive	
COc1cccc(S(=O)(=O)Nc2cc(OC)c(Cl)cc2OC)c1 [Compound 23, N-(4-chloro-2,5-dimethoxyphenyl)-3-methoxybenzenesulfonamide]	none of these molecules was active	none of these molecules was active	
CCNC(=O)CCCN(c1cc(OC)c(Cl)cc1OC)S(=O)(=O)c1ccc(OCC)cc1 [Compound 54, 4-((N-(4-chloro-2,5-dimethoxyphenyl)-4-ethoxyphenyl)sulfonamido)-N-ethylbutanamide]	reduction in ISRE activity	retaining the NF-κB activity	
CCOc1ccc(S(=O)(=O)N(C)c2cc(OC)c(Cl)cc2OC)cc1 [Compound 33, N-(4-chloro-2,5-dimethoxyphenyl)-4-ethoxy-N-methylbenzenesulfonamide]			systemic toxicity, as indicated by behavior change or weight loss (in words) [4]: without demonstrable systemic toxicity; OVA-specific IgG antibody titers versus MPLA alone (in words) [4]: statistically significant increases
CCOc1ccc(S(=O)(=O)N(Cc2ccccc2)c2cc(OC)c(Cl)cc2OC)cc1 [Compound 46, N-benzyl-N-(4-chloro-2,5-dimethoxyphenyl)-4-ethoxybenzenesulfonamide]	potent analogs	potent analogs	
CCOc1ccc(S(=O)(=O)Nc2ccc(Cl)cc2OC)cc1 [Compound 5, N-(4-chloro-2-methoxyphenyl)-4-ethoxybenzenesulfonamide]	complete loss of activity	complete loss of activity	
CCOc1ccc(S(=O)(=O)N(CCCO)c2cc(OC)c(Cl)cc2OC)cc1 [Compound 51, N-(4-chloro-2,5-dimethoxyphenyl)-4-ethoxy-N-(3-hydroxypropyl)benzenesulfonamide]	retained activity in both the assays	retained activity in both the assays	
CCCc1ccc(S(=O)(=O)Nc2cc(OC)c(Cl)cc2OC)cc1 [Compound 16, N-(4-chloro-2,5-dimethoxyphenyl)-4-propylbenzenesulfonamide]	loss of activity	loss of activity	
CCOc1ccc(S(=O)(=O)N(CCCNC(=O)CCCC[C@H]2SC[C@H]3NC(=O)N[C@H]32)c2cc(OC)c(Cl)cc2OC)cc1 [Compound 58, N-(3-((N-(4-chloro-2,5-dimethoxyphenyl)-4-ethoxyphenyl)sulfonamido)propyl)-5-((3aR,4R,6aS)-2-oxohexahydro-1H-thieno[3,4-d]imidazol-4-yl)pentanamide]	equipotent to compound 1	equipotent to compound 1	
COc1cc(NS(=O)(=O)c2ccc(C(N)=O)cc2)c(OC)cc1Cl [Compound 27, 4-(N-(4-chloro-2,5-dimethoxyphenyl)sulfamoyl)benzamide]	lost activity	lost activity	
